Source: PubChem (Broad Institute)
T cruzi growth-1: T. cruzi proliferation inhibition. T. cruzi beta-gal in NIH3T3, GalScreen luminescence, 90 h. inhibition, % at 8.34 µM. 77,000 tested, 5.9% active;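 active = mean inhibition above about 93%, with at least 55% of replicates each passing it, limit read from the data, passing the limit was not always enough; inconclusive = only one of those two conditions holds; inactive = neither condition holds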
KDM4C inh: blocks human GASC-1 (KDM4C) demethylase activity; Q9H3R0; 96,000 tested, 0.15% active; GST-KDM4C 2-372, H3K9me3 peptide, LANCE TR-FRET; inhibition, % at 12.5 µM; AID 720574;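 active = mean replicate inhibition above about 25%, with at least 55% of replicates also reaching it, limit read from the data, passing the limit was not always enough; inconclusive = only one of those two conditions met; inactive = neither condition met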
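Test system: N-terminal GST-fused human GASC-1 (KDM4C) fragment, residues 2-372; quantity: GASC-1 enzyme at 10 nM final in reaction; dosing: single dose; schedule: 30 min demethylation and 1 h detection at room temperature; signal: LANCE TR-FRET, excitation 340 nm, emissions 618 and 671 nm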
Pf Dd2 growth: inhibitors of Plasmodium falciparum Dd2 growth; AID 1159554; 94,000 tested, 2.3% active; P. falciparum Dd2 growth, SYBR Green, 72 h; active compounds read low; activity change, % at 10 µM; in the data active = activity change below about -80%; inconclusive = no clear call, values can overlap the other calls
IDH1 mut inh: blocks human IDH1 R132H reductase activity | diaphorase/resazurin fluorescence, 60 min | inhibition, % at 10 µM | 70,000 tested, 0.18% active | AID 624101; in the data active = inhibition above about 34%; inconclusive = no clear call, values can overlap the other calls; inactive = below about 11%
Target sequence (O75874 whole entry R132H): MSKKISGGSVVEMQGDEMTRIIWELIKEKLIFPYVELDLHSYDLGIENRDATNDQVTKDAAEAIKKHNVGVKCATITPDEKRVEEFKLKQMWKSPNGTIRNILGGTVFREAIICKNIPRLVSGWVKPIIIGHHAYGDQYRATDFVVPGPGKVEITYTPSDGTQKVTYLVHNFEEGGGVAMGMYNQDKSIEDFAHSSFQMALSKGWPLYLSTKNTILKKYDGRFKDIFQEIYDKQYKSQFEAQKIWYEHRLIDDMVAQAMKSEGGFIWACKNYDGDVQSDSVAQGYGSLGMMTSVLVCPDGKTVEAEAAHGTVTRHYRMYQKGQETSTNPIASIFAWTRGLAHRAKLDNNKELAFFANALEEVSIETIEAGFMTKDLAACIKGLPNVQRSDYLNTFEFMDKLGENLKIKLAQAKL
T cruzi growth-2: Trypanosoma cruzi proliferation inhibition. T. cruzi beta-gal in NIH3T3, GalScreen luminescence, 90 h. shares compounds with T cruzi growth-1. 5,600 tested, 72% active. AID 651739. inhibition, % at 8.35 µM;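 active = mean replicate inhibition above about 95% and at least 55% of replicates individually reaching it, limit read from the data; inconclusive = only one of the two criteria is met; inactive = neither criterion is met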
T cruzi growth-3: blocks T. cruzi growth in NIH3T3 host cells | shares compounds with T cruzi growth-1 | T. cruzi beta-gal in NIH3T3, GalScreen luminescence, 90 h | inhibition, % at 2.09 µM | 5,600 tested, 21% active;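 active = mean inhibition above about 95%, with at least 55% of replicates also reaching it, limit read from the data; inconclusive = meets just one of the two conditions; inactive = meets neither condition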
NIH3T3 tox: cytotoxicity in mouse NIH/3T3 fibroblasts. 5,600 tested, 14% active. cytotoxicity (signal decrease), % at 8.35 µM. AID 651742. NIH/3T3 viability, CellTiter-Glo ATP luminescence, 90 h. shares compounds with T cruzi growth-1;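 active = mean signal decrease across replicates above about 35% based on untreated-well scatter, with enough replicates individually passing, limit read from the data; inconclusive = no rule stated though some were filed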
3T3 cytotox 2: cytotoxicity in mouse NIH/3T3 fibroblasts; shares compounds with T cruzi growth-1; NIH/3T3 viability, CellTiter-Glo ATP luminescence, 90 h; inhibition, % at 24.9 µM; 5,600 tested, 56% active; AID 651744;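 active = mean loss of cell viability signal at or above a set limit, and enough replicates individually reaching it; inconclusive = meets only the mean limit or only the replicate share; inactive = meets neither condition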
Large screens that a line does not name were inactive (follow-up assays come after a bar, where shown). An excerpt weighted towards active compounds, which were near 5.8% of everything screened.

COc1cccc(S(=O)(=O)N2CCCCN3[C@H](CO)[C@@H](c4ccc(-c5ccccc5)cc4)[C@@H]3C2)c1	none (no result: IDH1 mut inh)
Cc1cccc(-c2ccc([C@H]3[C@H](CO)N4CCCCN(C(=O)c5ccc6c(c5)OCO6)C[C@@H]34)cc2)c1	T cruzi growth-1 113.8 (no result: IDH1 mut inh) | T cruzi growth-2 102.6 | T cruzi growth-3 inactive | NIH3T3 tox inactive | 3T3 cytotox 2 103.4
O=C(c1cccc(F)c1)N1CCCCN2[C@@H](CO)[C@@H](c3ccc(-c4ccc(F)cc4)cc3)[C@@H]2C1	none (no result: KDM4C inh, IDH1 mut inh)
CCS(=O)(=O)N1CCCCN2[C@H](CO)[C@H](c3ccc(-c4ccccc4F)cc3)[C@H]2C1	T cruzi growth-1 99.5 (no result: IDH1 mut inh) | T cruzi growth-2 95.6 | T cruzi growth-3 inactive | NIH3T3 tox inactive | 3T3 cytotox 2 60.6
CC(C)NC(=O)Nc1cccc2c1O[C@@H](CN(C)CC1CCCCC1)[C@@H](C)CN([C@H](C)CO)C2=O	none (no result: IDH1 mut inh)
C[C@@H]1CN([C@H](C)CO)C(=O)Cc2cc(NS(=O)(=O)c3ccc(Cl)cc3)ccc2O[C@@H]1CN(C)Cc1ccc2c(c1)OCO2	T cruzi growth-1 99 (no result: IDH1 mut inh) | T cruzi growth-2 106 | T cruzi growth-3 inactive | NIH3T3 tox inconclusive | 3T3 cytotox 2 42
C[C@H](CO)N1C[C@H](C)[C@@H](CN(C)C(=O)C2CCCCC2)Oc2cc(C3=CCCCC3)ccc2S1(=O)=O	T cruzi growth-1 112.5 (no result: IDH1 mut inh) | T cruzi growth-2 110.0 | T cruzi growth-3 inactive | NIH3T3 tox inactive | 3T3 cytotox 2 104.9
O=S(=O)(c1cccs1)N1CCCCN2[C@H](CO)[C@H](c3ccc(-c4ccccc4)cc3)[C@H]2C1	none (no result: IDH1 mut inh)
C[C@H](CO)N1C[C@H](C)[C@@H](CN(C)C(=O)c2ccccc2)Oc2cc(/C=C/c3ccccc3)ccc2S1(=O)=O	T cruzi growth-1 inconclusive (no result: KDM4C inh) | T cruzi growth-2 104 | T cruzi growth-3 inactive | NIH3T3 tox inactive | 3T3 cytotox 2 43
O=C(CN1CCOCC1)N1CCCCN2[C@H](CO)[C@H](c3ccc(C#Cc4ccccc4F)cc3)[C@H]2C1	T cruzi growth-1 118 (no result: IDH1 mut inh) | T cruzi growth-2 inactive | T cruzi growth-3 inactive | NIH3T3 tox inactive | 3T3 cytotox 2 95
CC1(C)NC(=O)N(CC(=O)Nc2ccc(Br)cc2)C1=O	none (no result: T cruzi growth-1, KDM4C inh, Pf Dd2 growth)
C/C=C/c1ccc2c(c1)O[C@H](CN(C)C(=O)Nc1ccc(C(F)(F)F)cc1)[C@H](C)CN([C@H](C)CO)S2(=O)=O	T cruzi growth-1 100 | T cruzi growth-2 96 | T cruzi growth-3 inactive | NIH3T3 tox 38 | 3T3 cytotox 2 90
Cn1cnc(S(=O)(=O)N2CC[C@H]3[C@H](CO)Nc4ccc(-c5ccccc5)cc4[C@H]32)c1	T cruzi growth-1 101 (no result: IDH1 mut inh) | T cruzi growth-2 103 | T cruzi growth-3 inactive | NIH3T3 tox inactive | 3T3 cytotox 2 inactive
Cc1noc(C)c1S(=O)(=O)N(C)C[C@@H]1OCCCC[C@@H](C)Oc2ccc(NS(=O)(=O)c3ccc(Cl)cc3)cc2C(=O)N([C@@H](C)CO)C[C@H]1C	none
O=C(C1CCCCC1)N1CC[C@@H]2[C@H]1c1cc(C#Cc3ccc(F)cc3)ccc1N[C@@H]2CO	T cruzi growth-1 106 (no result: IDH1 mut inh) | T cruzi growth-2 104 | T cruzi growth-3 inactive | NIH3T3 tox inactive | 3T3 cytotox 2 104
COc1ccc(S(=O)(=O)Nc2ccc3c(c2)C(=O)N([C@@H](C)CO)C[C@H](C)[C@H](CN(C)Cc2ccc(-c4ccccc4)cc2)O3)cc1	T cruzi growth-1 inconclusive | T cruzi growth-2 103.5 | T cruzi growth-3 inactive | NIH3T3 tox inactive | 3T3 cytotox 2 88.0
Nc1nc(-c2ccco2)nn1C(=O)c1ccco1	none (no result: T cruzi growth-1, KDM4C inh, Pf Dd2 growth)
